Data from ChEMBL document CHEMBL4138058, “Design and synthesis of novel selective estrogen receptor degradation inducers based on the diphenylheptane skeleton” (Medchemcomm, 2017).

What was measured:
Format in all cases: cell-based
[1] = target: T1, Estrogen receptor (Homo sapiens) (UniProt P03372); assay: Downregulation of ERalpha expression in human MCF7 cells at 10 uM after 6 hrs by Western blot method relative to beta-actin
T1 sequence (whole entry): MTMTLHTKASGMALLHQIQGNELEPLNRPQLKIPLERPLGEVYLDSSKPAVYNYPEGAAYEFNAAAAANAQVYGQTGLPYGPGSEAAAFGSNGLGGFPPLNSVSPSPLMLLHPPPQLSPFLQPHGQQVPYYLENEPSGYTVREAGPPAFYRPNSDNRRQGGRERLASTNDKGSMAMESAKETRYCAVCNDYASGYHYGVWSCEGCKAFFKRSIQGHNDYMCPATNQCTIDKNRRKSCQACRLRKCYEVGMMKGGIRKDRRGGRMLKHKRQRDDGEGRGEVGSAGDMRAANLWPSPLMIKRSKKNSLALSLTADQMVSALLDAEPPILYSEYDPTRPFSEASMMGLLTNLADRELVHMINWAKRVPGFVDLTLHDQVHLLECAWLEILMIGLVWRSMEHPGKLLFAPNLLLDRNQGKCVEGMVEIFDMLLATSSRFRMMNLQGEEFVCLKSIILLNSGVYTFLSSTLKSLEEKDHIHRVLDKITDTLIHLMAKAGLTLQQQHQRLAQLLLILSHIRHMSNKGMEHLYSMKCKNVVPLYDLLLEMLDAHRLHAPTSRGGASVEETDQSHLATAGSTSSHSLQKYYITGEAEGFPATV
How it was run: (§1)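 MCF-7 cells kept in DMEM with 10% FBS, kanamycin and 10 μg/mL insulin, then exposed to compounds for 6 h. Lysates made in SDS buffer (0.1 M Tris-HCl pH 8.0, 10% glycerol, 1% SDS), boiled, BCA-normalized and run on SDS-PAGE. Blots probed with anti-ERα, AR, AhR or VDR and β-actin or lamin B. Chemiluminescence quantified as target/loading-protein ratio; means ± S.E., n=3.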

[2] = target: T1, Estrogen receptor (Homo sapiens); assay: Downregulation of ERalpha expression in human MCF7 cells at 3 uM after 6 hrs by Western blot method relative to lamin B; how it was run: as §1
[3] = target: T2, Androgen receptor (Homo sapiens) (UniProt P10275); assay: Downregulation of androgen receptor expression in human MCF7 cells at 3 uM after 6 hrs in presence of proteasome inhibitor MG132 by Western blot method relative to lamin B; how it was run: as §1
T2 sequence (whole entry): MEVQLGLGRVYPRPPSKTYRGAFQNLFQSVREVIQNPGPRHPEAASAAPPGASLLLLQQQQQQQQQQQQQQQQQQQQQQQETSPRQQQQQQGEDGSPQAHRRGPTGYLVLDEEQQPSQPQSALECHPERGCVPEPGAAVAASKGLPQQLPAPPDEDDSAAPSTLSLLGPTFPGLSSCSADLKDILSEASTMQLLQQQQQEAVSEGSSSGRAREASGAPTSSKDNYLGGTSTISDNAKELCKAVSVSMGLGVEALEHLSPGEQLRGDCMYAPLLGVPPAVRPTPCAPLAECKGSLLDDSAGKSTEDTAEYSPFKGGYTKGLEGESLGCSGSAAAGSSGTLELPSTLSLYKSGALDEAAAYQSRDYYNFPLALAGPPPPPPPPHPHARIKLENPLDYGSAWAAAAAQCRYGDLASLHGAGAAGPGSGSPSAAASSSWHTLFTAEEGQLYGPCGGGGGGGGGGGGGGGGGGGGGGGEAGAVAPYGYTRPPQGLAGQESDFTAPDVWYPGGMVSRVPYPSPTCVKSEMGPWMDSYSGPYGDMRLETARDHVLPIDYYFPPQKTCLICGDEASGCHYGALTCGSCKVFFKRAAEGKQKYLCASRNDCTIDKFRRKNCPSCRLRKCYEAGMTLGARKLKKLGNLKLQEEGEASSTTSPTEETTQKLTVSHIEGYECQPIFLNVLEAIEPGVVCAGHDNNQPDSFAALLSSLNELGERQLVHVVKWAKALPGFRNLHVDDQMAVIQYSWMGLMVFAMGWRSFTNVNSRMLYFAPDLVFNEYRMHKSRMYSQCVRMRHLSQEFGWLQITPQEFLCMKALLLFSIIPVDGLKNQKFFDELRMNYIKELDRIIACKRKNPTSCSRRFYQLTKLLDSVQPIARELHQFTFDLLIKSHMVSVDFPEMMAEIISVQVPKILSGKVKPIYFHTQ

[4] = target: T3, Aryl hydrocarbon receptor (Homo sapiens, UniProt P35869); assay: Downregulation of AhR expression in human MCF7 cells at 1 uM after 6 hrs in presence of proteasome inhibitor MG132 by Western blot method relative to lamin B; conditions: mcf7, 6 h; how it was run: as §1
T3 sequence (P35869 whole entry): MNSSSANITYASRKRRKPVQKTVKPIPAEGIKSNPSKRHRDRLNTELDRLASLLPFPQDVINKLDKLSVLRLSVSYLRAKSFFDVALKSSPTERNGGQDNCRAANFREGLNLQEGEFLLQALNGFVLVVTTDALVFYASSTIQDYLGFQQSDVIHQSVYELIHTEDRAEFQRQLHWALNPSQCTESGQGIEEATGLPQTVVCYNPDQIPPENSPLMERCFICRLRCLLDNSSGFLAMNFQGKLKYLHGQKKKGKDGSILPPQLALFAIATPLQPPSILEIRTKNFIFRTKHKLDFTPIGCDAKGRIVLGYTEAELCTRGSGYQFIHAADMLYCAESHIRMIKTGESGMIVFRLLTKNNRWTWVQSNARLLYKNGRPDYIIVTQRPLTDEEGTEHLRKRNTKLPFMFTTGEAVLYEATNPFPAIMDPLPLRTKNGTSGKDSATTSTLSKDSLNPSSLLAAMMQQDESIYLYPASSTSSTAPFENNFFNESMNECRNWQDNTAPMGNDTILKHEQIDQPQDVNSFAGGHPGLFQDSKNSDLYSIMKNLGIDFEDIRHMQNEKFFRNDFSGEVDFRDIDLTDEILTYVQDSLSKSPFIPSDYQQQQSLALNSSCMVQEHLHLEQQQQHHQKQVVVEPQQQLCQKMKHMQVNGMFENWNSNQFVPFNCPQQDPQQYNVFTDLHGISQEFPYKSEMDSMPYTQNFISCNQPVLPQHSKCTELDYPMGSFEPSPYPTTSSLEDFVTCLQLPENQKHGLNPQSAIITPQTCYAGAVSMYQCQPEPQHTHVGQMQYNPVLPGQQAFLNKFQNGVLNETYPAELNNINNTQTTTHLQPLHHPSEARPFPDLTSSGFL

[5] = target: T3, Aryl hydrocarbon receptor; assay: Downregulation of AhR expression in human MCF7 cells at 10 uM after 6 hrs in presence of proteasome inhibitor MG132 by Western blot method relative to lamin B; conditions: mcf7, 6 h; how it was run: as §1
Estrogen receptor = target: T4, Estrogen receptor (Homo sapiens, UniProt P03372); assay: Antagonist activity at GAL4-fused human ERalpha LBD expressed in HEK293 cells assessed as inhibition of 17beta-estradiol-induced transcriptional activation after 16 to 20 hrs by luciferase reporter gene assay
T4 sequence (P03372 whole entry): T1 sequence (whole entry)
How it was run: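 HEK293 cells grown in phenol red-free DMEM with 10% FBS at 37 °C, 5% CO2. Calcium phosphate co-transfection with GAL4-hERα LBD plasmid, MH100x4-tk-luciferase reporter and β-galactosidase normalization plasmid. Compounds added 8 h post-transfection with 0.3 nM 17β-estradiol; harvested 16–20 h later. Luciferase normalized to β-galactosidase; means of triplicate assays.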

Compound CCCCCCCCCCNCCOc1ccc(C(CCC)(CCC)c2ccc(O)c(C)c2)cc1C has an Activity [1] of 44%, an Activity [2] of 47 to 59% and an Activity [3] of 78%. The Activity [4] was 105%, the Activity [5] was 107% and the IC50 (Estrogen receptor) was 45 nM.
